According to ChEMBL document CHEMBL3351249, “Potent cholesteryl ester transfer protein inhibitors of reduced lipophilicity: 1,1'-spiro-substituted hexahydrofuroquinoline derivatives” (J Med Chem, 2014):

Tests used:
Mus musculus [1] = test: Increase in HDL-cholesterol in human CETP/human ApoB-100 transgenic mouse at 1 mg/kg, po dosed for 14 consecutive days; format: functional
Procedure, shortened: (§1)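 Male hemizygous hCETP or hCETP/hApoB100 transgenic mice, 26−30 weeks, chow-fed. Compound suspended in 0.5% aqueous hydroxyethylcellulose, oral gavage each morning for 5 or 14 days. EDTA blood taken 7 h post-dose (fed for 5-day, after 4 h fast for 14-day) from vena facialis under isoflurane. HDL/LDL cholesterol measured on Cobas Integra 400 Plus. Mean ± SEM, one-way ANOVA with Bonferroni.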

Mus musculus [2] = test: Reduction in plasma LDL-cholesterol in human CETP/human ApoB-100 transgenic mouse at 3 mg/kg, po dosed for 14 consecutive days; format: functional
Procedure, shortened: (§2)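 Hemizygous male human CETP/human apoB100 transgenic mice (B6.SJL-Tg(APOA-CETP)1Dsg Tg(APOB)1102Sgy N10), aged 26–30 weeks and chow-fed, received oral gavage each morning for 14 consecutive days. Compound was suspended in 0.5% aqueous hydroxyethylcellulose. EDTA blood was taken from the facial vein under isoflurane 7 h post-dose after a 4 h fast. Plasma LDL-cholesterol fraction was measured on an automated analyzer. Data are mean ± SEM.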

[3] = Volume of distribution at steady state in C57BL/6J mouse at 1 umol/kg, iv; format: ADME, organism-based; details: in vivo, read-out: Vdss
Kidney = test: Drug concentration in kidney of hemizygous human CETP transgenic mouse at 3 mg/kg, po dosed for 5 consecutive days measured on day 3 after cessation of drug treatment; format: ADME, organism-based; parameters: dose 3 mg/kg, route oral; details: in vivo
Procedure, shortened: (§3)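 Male hCETP transgenic mice given oral doses for 5 days in 0.5% hydroxyethylcellulose. Tissues and plasma collected at day 3 and day 21 after the last dose. Fat diluted 6:1 with acetonitrile and homogenized. Analysis by LC/MS/MS on a C18 column with QCs at 4.0−1000 nM, accepted within 30% of target.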

Mus musculus [4] = test: Reduction in LDL-cholesterol in hemizygous human CETP/human apoB100 transgenic mouse dosed for 14 consecutive days via oral gavage
[5] = Drug concentration in kidney of hemizygous human CETP transgenic mouse at 3 mg/kg, po dosed for 5 consecutive days measured on day 21 after cessation of drug treatment; format: ADME, organism-based; parameters: dose 3 mg/kg, route oral; details: read-out: Drug uptake; procedure, shortened: as §3
Plasma [6] = test: Plasma concentration in hemizygous human CETP transgenic mouse at 10 mg/kg, po dosed for 5 consecutive days measured on day 5 and day 7 post dose; format: ADME, organism-based; parameters: dose 10 mg/kg, route oral; details: in vivo
Cynomolgus monkey [7] = test: Effect on myocardial contractility in cynomolgus monkey up to 100 mg/kg by telemetry; format: ADME, organism-based, Macaca fascicularis, Myocardium; parameters: dose 100 mg/kg; details: in vivo
Procedure, shortened: (§4)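 Acute telemetry study in conscious cynomolgus monkeys at doses up to 100 mg/kg. Blood pressure, left ventricular pressure, contractility, heart rate and ECG (PR, QRS, QT) recorded. Exposure followed as Cmax and MRT.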

Muscle tissue = test: Drug concentration in muscle of hemizygous human CETP transgenic mouse at 3 mg/kg, po dosed for 5 consecutive days measured on day 3 after cessation of drug treatment; format: ADME, organism-based; parameters: dose 3 mg/kg, route oral; details: in vivo; procedure, shortened: as §3
Mus musculus [8] = test: Increase in HDL-cholesterol in hemizygous human CETP transgenic mouse at 3 mg/kg, po dosed for 5 consecutive days; format: functional; procedure, shortened: as §1
Plasma [9] = test: Plasma concentration in hemizygous human CETP transgenic mouse at 3 mg/kg, po dosed for 5 consecutive days measured on day 5 and day 7 post dose; format: ADME, organism-based; parameters: dose 3 mg/kg, route oral; details: in vivo
Cynomolgus monkey [10] = test: Effect on left ventricular pressure in cynomolgus monkey up to 100 mg/kg by telemetry; format: ADME, organism-based, Macaca fascicularis, Heart left ventricle; parameters: dose 100 mg/kg; details: in vivo; procedure, shortened: as §4
Mus musculus [11] = test: Increase in HDL-cholesterol in hemizygous human CETP transgenic mouse dosed for 5 consecutive days via oral gavage; format: functional, organism-based; procedure, shortened: as §1
[12] = Clearance in C57BL/6J mouse at 1 umol/kg, iv; format: ADME, organism-based; details: in vivo
[13] = Drug concentration in plasma of hemizygous human CETP transgenic mouse at 3 mg/kg, po dosed for 5 consecutive days measured on day 21 after cessation of drug treatment; format: ADME, organism-based; parameters: dose 3 mg/kg, route oral; procedure, shortened: as §3
Cynomolgus monkey [14] = test: Effect on electrocardiogram parameters in cynomolgus monkey assessed as changes in QT-interval up to 100 mg/kg by telemetry; format: ADME, organism-based, Macaca fascicularis; parameters: dose 100 mg/kg; details: in vivo; procedure, shortened: as §4
Cynomolgus monkey [15] = test: Effect on blood pressure in cynomolgus monkey up to 100 mg/kg by telemetry; format: ADME, organism-based, Macaca fascicularis; parameters: dose 100 mg/kg; details: in vivo; procedure, shortened: as §4
Mus musculus [16] = test: Reduction in plasma LDL-cholesterol in human CETP/human ApoB-100 transgenic mouse at 1 mg/kg, po dosed for 14 consecutive days; format: functional; procedure, shortened: as §1
Mus musculus [17] = test: Inhibition of plasma CETP activity in hemizygous human CETP transgenic mouse dosed for 5 or 14 consecutive days via oral gavage; format: functional, organism-based
[18] = Drug concentration in muscle of hemizygous human CETP transgenic mouse at 3 mg/kg, po dosed for 5 consecutive days measured on day 21 after cessation of drug treatment; format: ADME, organism-based, Muscle tissue; parameters: dose 3 mg/kg, route oral; details: read-out: Drug uptake; procedure, shortened: as §3
[19] = Drug concentration in adipose fat tissue of hemizygous human CETP transgenic mouse at 3 mg/kg, po dosed for 5 consecutive days measured on day 21 after cessation of drug treatment; format: ADME, organism-based; parameters: dose 3 mg/kg, route oral; details: read-out: Drug uptake; procedure, shortened: as §3
Mus musculus [20] = test: Increase in HDL-cholesterol in hemizygous human CETP transgenic mouse at 10 mg/kg, po dosed for 5 consecutive days; format: functional; procedure, shortened: as §1
Mus musculus [21] = test: Increase in HDL-cholesterol in human CETP/human ApoB-100 transgenic mouse at 10 mg/kg, po dosed for 14 consecutive days; format: functional; procedure, shortened: as §1
Mus musculus [22] = test: Increase in HDL-cholesterol in human CETP/human ApoB-100 transgenic mouse at 3 mg/kg, po dosed for 14 consecutive days; format: functional; procedure, shortened: as §1
Cynomolgus monkey [23] = test: Effect on heart rate in cynomolgus monkey up to 100 mg/kg by telemetry; format: ADME, organism-based, Macaca fascicularis; parameters: dose 100 mg/kg; details: in vivo; procedure, shortened: as §4
Liver = test: Drug concentration in liver of hemizygous human CETP transgenic mouse at 3 mg/kg, po dosed for 5 consecutive days measured on day 3 after cessation of drug treatment; format: ADME, organism-based; parameters: dose 3 mg/kg, route oral; details: in vivo; procedure, shortened: as §3
Mus musculus [24] = test: Reduction in plasma LDL-cholesterol in human CETP/human ApoB-100 transgenic mouse at 10 mg/kg, po dosed for 14 consecutive days; format: functional; procedure, shortened: as §2
[25] = AUC (0 to 24 hrs) in C57BL/6J mouse at 10 umol/kg, po; format: ADME, organism-based; parameters: time < 24 hr, dose 10 umol/kg, route oral; details: plasma
[26] = Drug concentration in liver of hemizygous human CETP transgenic mouse at 3 mg/kg, po dosed for 5 consecutive days measured on day 21 after cessation of drug treatment; format: ADME, organism-based; parameters: dose 3 mg/kg, route oral; details: read-out: Drug uptake; procedure, shortened: as §3
NCI-H295R = test: Effect on aldosterone secretion in human NCI-H295R cells up to 10 uM; format: ADME, cell-based
[27] = biological target: T1, Cholesteryl ester transfer protein (Homo sapiens, UniProt P11597); test: Inhibition of human recombinant CETP in presence of 88% human plasma by fluorescence transfer assay
T1 sequence (P11597 whole entry): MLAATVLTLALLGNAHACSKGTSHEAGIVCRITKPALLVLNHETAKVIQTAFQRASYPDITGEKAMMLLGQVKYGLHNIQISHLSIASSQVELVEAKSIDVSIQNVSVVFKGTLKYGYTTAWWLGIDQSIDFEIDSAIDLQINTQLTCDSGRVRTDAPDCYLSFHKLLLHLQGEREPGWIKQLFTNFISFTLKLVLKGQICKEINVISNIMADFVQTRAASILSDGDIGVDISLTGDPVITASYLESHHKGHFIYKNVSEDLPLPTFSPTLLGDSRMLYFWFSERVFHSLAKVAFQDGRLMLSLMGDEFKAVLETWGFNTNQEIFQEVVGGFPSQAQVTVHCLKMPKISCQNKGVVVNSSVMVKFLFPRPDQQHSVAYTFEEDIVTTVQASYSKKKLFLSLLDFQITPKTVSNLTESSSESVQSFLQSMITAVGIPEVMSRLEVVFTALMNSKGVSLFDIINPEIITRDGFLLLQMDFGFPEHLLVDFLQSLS
Procedure, shortened: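 Fluorescent neutral-lipid transfer from donor to acceptor particles by human recombinant CETP, with the test compound added in DMSO. Incubation 3 h at 37 °C. CE transfer is read as the fluorescence change at 485/535 nm. IC50 comes from a four-parameter logistic fit with variable slope. For this line the reaction contains 88% human plasma.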

Cynomolgus monkey [28] = test: Effect on electrocardiogram parameters in cynomolgus monkey assessed as changes in PR-interval up to 100 mg/kg by telemetry; format: ADME, organism-based, Macaca fascicularis; parameters: dose 100 mg/kg; details: in vivo; procedure, shortened: as §4
Plasma [29] = test: Plasma concentration in hemizygous human CETP transgenic mouse at 1 mg/kg, po dosed for 5 consecutive days measured on day 5 and day 7 post dose; format: ADME, organism-based; parameters: dose 1 mg/kg, route oral; details: in vivo
Cynomolgus monkey [30] = test: Effect on electrocardiogram parameters in cynomolgus monkey assessed as changes in QRS-complex up to 100 mg/kg by telemetry; format: ADME, organism-based, Macaca fascicularis; parameters: dose 100 mg/kg; details: in vivo; procedure, shortened: as §4
[31] = Mean residence time in C57BL/6J mouse at 1 umol/kg, iv; format: ADME, organism-based; details: in vivo
[32] = Drug concentration in adipose fat tissue of hemizygous human CETP transgenic mouse at 3 mg/kg, po dosed for 5 consecutive days measured on day 3 after cessation of drug treatment; format: ADME, organism-based; parameters: dose 3 mg/kg, route oral; details: in vivo; procedure, shortened: as §3
Plasma [33] = test: Drug concentration in plasma of hemizygous human CETP transgenic mouse at 3 mg/kg, po dosed for 5 consecutive days measured on day 3 after cessation of drug treatment; format: ADME, organism-based; parameters: dose 3 mg/kg, route oral; details: in vivo; procedure, shortened: as §3
[34] = Drug concentration in testes of hemizygous human CETP transgenic mouse at 3 mg/kg, po dosed for 5 consecutive days measured on day 21 after cessation of drug treatment; format: ADME, organism-based, Testis; parameters: dose 3 mg/kg, route oral; details: male, read-out: Drug uptake; procedure, shortened: as §3
[35] = Cmax in cynomolgus monkey up to 100 mg/kg; format: ADME, organism-based, Macaca fascicularis; parameters: dose 100 mg/kg; details: in vivo; procedure, shortened: as §4
[36] = Drug concentration in testes of hemizygous human CETP transgenic mouse at 3 mg/kg, po dosed for 5 consecutive days measured on day 3 after cessation of drug treatment; format: ADME, organism-based, Testis; parameters: dose 3 mg/kg, route oral; details: in vivo; procedure, shortened: as §3
[37] = Mean residence time in cynomolgus monkey up to 100 mg/kg; format: ADME, organism-based, Macaca fascicularis; parameters: dose 100 mg/kg; details: in vivo; procedure, shortened: as §4
Mus musculus [38] = test: Increase in HDL-cholesterol in hemizygous human CETP transgenic mouse dosed for 14 consecutive days via oral gavage; format: functional, organism-based; procedure, shortened: as §1
Mus musculus [39] = test: Increase in HDL-cholesterol in hemizygous human CETP transgenic mouse at 1 mg/kg, po dosed for 5 consecutive days; format: functional; procedure, shortened: as §1

SMILES: CC(C)c1nc2c(c3c1[C@@H](c1ccc(C(F)(F)F)cc1)OC31CCOCC1)[C@@H](O)CC(C)(C)C2
- Activity (Mus musculus [1]): 23.5%
- inhibition in vivo at 3 mg/kg (Mus musculus [2]): 49%
- Vd [3]: 5.9 L/kg
- Drug uptake (Kidney): Active
- Activity (Mus musculus [4]): Dose-dependent effect
- concentration at 21 days after cessation of treatment [5]: < 30 nM
- concentration (Plasma [6]): 671 nM
- Activity (Cynomolgus monkey [7]): Non-toxic
- Drug uptake (Muscle tissue): Active
- Activity (Mus musculus [8]): 74.4%
- concentration (Plasma [9]): 206 nM
- Activity (Cynomolgus monkey [10]): Non-toxic
- Activity (Mus musculus [11]): Dose-dependent effect
- clearance [12]: 16 mL/min/kg
- concentration at 21 days after cessation of treatment [13]: < 30 nM
- Activity (Cynomolgus monkey [14]): Non-toxic
- Activity (Cynomolgus monkey [15]): Non-toxic
- inhibition in vivo at 1 mg/kg (Mus musculus [16]): 26.2%
- inhibition (Mus musculus [17]): Dose-dependent effect
- concentration at 21 days after cessation of treatment [18]: < 30 nM
- concentration at 21 days after cessation of treatment [19]: < 30 nM
- Activity (Mus musculus [20]): 37.4%
- Activity (Mus musculus [21]): 37.2%
- Activity (Mus musculus [22]): 32.3%
- Activity (Cynomolgus monkey [23]): Non-toxic
- Drug uptake (Liver): Active
- inhibition in vivo at 10 mg/kg (Mus musculus [24]): 60%
- AUC(0-t) at 24 h [25]: 4.9 µM·h
- concentration at 21 days after cessation of treatment [26]: < 30 nM
- Activity (NCI-H295R): Non-toxic
- IC50 [27]: 151 nM
- Activity (Cynomolgus monkey [28]): Non-toxic
- concentration (Plasma [29]): 96 nM
- Activity (Cynomolgus monkey [30]): Non-toxic
- MRT [31]: 6.1 h
- Drug uptake [32]: Active
- Drug uptake (Plasma [33]): Active
- concentration at 21 days after cessation of treatment [34]: < 30 nM
- Cmax [35]: > 10000 nM
- Drug uptake [36]: Active
- MRT [37]: > 20 h
- Activity (Mus musculus [38]): Dose-dependent effect
- Activity (Mus musculus [39]): 55.6%
